Published values pooled from the literature.
≈ marks a conversion by molar mass, not a printed value.

Cn1cncc1[C@@](N)(c1ccc(Cl)cc1)c1ccc2c(c1)c(-c1cccc(Cl)c1)cc(=O)n2C — bioavailability (beagle dog, plasma; oral, 10 mg/kg, single dose): 65%
CC1(F)CN(C(=O)Cn2c(=O)c(C(=O)NCc3ccc(Cl)cc3)cc3nc(N4CCNC4=O)cnc32)C1 — thermodynamic solubility (aqueous buffer; 24 h, pH 7.4, 37 °C): < 1.56 µM
Cc1c(C(=O)O)ccc2c3n(nc12)[C@@H]1[C@H](C3)N(CC2CC2)[C@@]2(C(=O)Nc3cc(Cl)ccc32)[C@H]1c1cccc(Cl)c1F — bioavailability (male dog, plasma; oral, 2 mg/kg): 109%
CO[C@]1(C(=O)N[C@@H](C)c2ccc(-n3cc(F)cn3)nc2)CC[C@H](c2nc(C)cc(Nc3cc(C)[nH]n3)n2)CC1 — pKa: 6.71
C[C@H]1COC2=C1C(=O)C(=O)c1c2ccc2c1CCCC2(C)C — thermodynamic solubility (PBS; 24 h, pH 4, 25 °C): 15.8 µg/mL
CC[C@@](O)(c1ccc(C(F)(F)F)c(C#N)c1)c1c2ccn(C3CC3)c(=O)c2nn1C — kinetic solubility (nephelometry; aqueous buffer; 30 min, pH 6.5): 20 to 40 µM (≈ 8.33 to 16.7 µg/mL)
CCCCC(CC)CNC(=N)NC(=N)NCCCCCCNC(=N)NC(=N)NCC(CC)CCCC (centres unmarked) — Papp A→B (Caco-2; 5 µM, 2 h): < 0.07 ×10⁻⁶ cm/s
Cn1cncc1[C@@](N)(c1ccc(Cl)cc1)c1ccc2c(c1)c(-c1cccc(Cl)c1)cc(=O)n2C — solubility (FaSSIF; pH 6.5, 37 °C): 14.1 µg/mL (≈ 28.8 µM)
Cn1nc2c(=O)n(C3CC3)nc(C3CC3)c2c1Cc1ccc(C(F)(F)F)c(F)c1 — kinetic solubility (nephelometry; aqueous buffer; 30 min, pH 6.5): 6.3 to 12.5 µM (≈ 2.56 to 5.08 µg/mL)
CN1CCN(c2cnc3c(cc(C(=O)NCc4ccc(Cl)cc4)c(=O)n3CC(=O)N3CC(C)(F)C3)n2)C1=O — thermodynamic solubility (aqueous buffer; 24 h, pH 7.4, 37 °C): < 1.56 µM
Cn1nc2c(=O)n(C3CC3)ncc2c1[C@](O)(c1ccc(C(F)(F)F)c(Cl)c1)C(F)(F)F — kinetic solubility (nephelometry; aqueous buffer; 30 min, pH 6.5): 5 to 10 µM (≈ 2.33 to 4.67 µg/mL)
CC(C)C[C@H](NC(=O)[C@@H]1COCCCCCC(=O)NCC(=O)N2CCC[C@H]2C(=O)N1)C(=O)[C@@]1(C)CO1 — Papp B→A (Caco-2; 10 µM, 2 h, pH 7.4): 7.25 ×10⁻⁶ cm/s
CC(C)NCC(O)COc1cccc2ccccc12 (centres unmarked) — Papp A→B (Caco-2; 5 µM, 2 h): 18.4 ×10⁻⁶ cm/s
CCn1cc(Cl)c2c(Cc3ccc(N4CCCCC4)nc3)n(C)nc2c1=O — kinetic solubility (nephelometry; aqueous buffer; 30 min, pH 6.5): 40 to 80 µM (≈ 15.4 to 30.9 µg/mL)
